One test deals with Mus musculus. The test is described as follows: Antinociceptive activity was determined using the mouse acetylcholine-induced abdominal constriction test followed by subcutaneous administration. Format: functional. As to conditions: Abdomen, sc. The essentials:
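Mice received each compound by subcutaneous injection and were scored in the acetylcholine-induced abdominal constriction test. An ED50 in mg/kg was determined for each compound.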

Test [1] addresses Kappa-type opioid receptor (Cavia porcellus) (UniProt P41144). Kind of test: pKa value was measured against opioid receptor kappa. In a few lines: (§1)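 pKa was found by titration of the compound at a sample concentration of 0.002 M in 10% methanol-water solvent.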
The target in test [2] is T1, Kappa-type opioid receptor (Homo sapiens, UniProt P41145). Kind of test: Opioid receptor kappa 1 agonist potency in vitro using rabbit vas deferens(LVD) preparation. Format: functional, Oryctolagus cuniculus. As to conditions: target entry is the homologue from another species. The essentials: (§2)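 Isolated rabbit vas deferens (LVD) was used as an in vitro kappa-agonist bioassay. Potency is given as an IC50 in nM, the mean of two independent determinations, with individual values typically within ±10% of the mean. Compounds were tested as racemates.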

Test [3] has as its target Kappa-type opioid receptor (Cavia porcellus) (UniProt P41144). The test is described as follows: pKa value was measured against Opioid receptor kappa 1. The essentials:
as §1

For test [4] the target is unchanged. Kind of test: pKa value was measured against kOpioid receptor kappa 1. In a few lines: as §1
The target of test [5] is T1, Kappa-type opioid receptor. Kind of test: Kappa-opioid receptor agonist potency in vitro using rabbit vas deferens(LVD) preparation. The format is functional, Oryctolagus cuniculus. As to conditions: target entry is the homologue from another species. The essentials:
as §2

Test [6] concerns the target T1, Kappa-type opioid receptor. The test is described as follows: Opioid receptor kappa agonist potency in vitro using rabbit vas deferens(LVD) preparation. As to conditions: target entry is the homologue from another species. The format is functional, Oryctolagus cuniculus. In a few lines:
as §2

Chain of Kappa-type opioid receptor (Cavia porcellus) (P41144 whole entry): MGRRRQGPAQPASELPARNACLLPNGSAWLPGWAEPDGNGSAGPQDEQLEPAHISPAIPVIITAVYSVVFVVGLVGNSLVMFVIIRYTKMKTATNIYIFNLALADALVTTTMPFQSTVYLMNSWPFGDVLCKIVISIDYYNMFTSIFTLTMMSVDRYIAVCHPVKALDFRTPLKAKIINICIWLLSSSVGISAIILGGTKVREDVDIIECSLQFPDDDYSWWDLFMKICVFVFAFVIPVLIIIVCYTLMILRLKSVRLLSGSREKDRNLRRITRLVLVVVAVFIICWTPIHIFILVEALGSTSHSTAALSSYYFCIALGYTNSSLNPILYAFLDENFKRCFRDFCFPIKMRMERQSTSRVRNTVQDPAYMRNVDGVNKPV
T1 sequence (P41145 whole entry): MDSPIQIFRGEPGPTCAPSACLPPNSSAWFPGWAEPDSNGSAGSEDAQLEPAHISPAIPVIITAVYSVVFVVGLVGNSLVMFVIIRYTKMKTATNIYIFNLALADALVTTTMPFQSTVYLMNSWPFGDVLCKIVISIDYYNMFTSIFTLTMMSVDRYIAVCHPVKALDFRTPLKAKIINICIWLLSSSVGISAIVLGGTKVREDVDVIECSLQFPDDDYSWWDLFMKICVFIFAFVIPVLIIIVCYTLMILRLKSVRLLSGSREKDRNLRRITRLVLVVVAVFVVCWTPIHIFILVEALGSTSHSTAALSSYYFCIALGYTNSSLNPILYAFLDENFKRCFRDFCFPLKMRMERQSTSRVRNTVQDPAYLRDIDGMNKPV

In general, ED50 refers to the dose at which the effect has come halfway, by size or by number of responders. A lower ED50 goes with an effect at a small dose. `O=C(Cc1ccc(Cl)c(Cl)c1)N1CCCCC1CN1CCC(O)C1` (stereo unspecified): in the test with Mus musculus, the ED50 turned out to be 0.01 mg/kg. Also, the pKa in test [1] was 8.1.

Consider `COC(=O)/C=C1/CCN(CC2CCCCN2C(=O)Cc2ccc(Cl)c(Cl)c2)C1` (stereo unspecified), for which the ED50 with Mus musculus stood at 0.07 mg/kg.

The IC50 is the concentration at which inhibition is half-maximal. The low end stands for higher potency, the high end for lower potency. The molecule `CN(C)CC1CCCCN1C(=O)Cc1ccc(Cl)c(Cl)c1` (stereo unspecified) registered an ED50 with Mus musculus of 0.064 mg/kg. In addition, the IC50 in test [2] came out at 102 nM.

The molecule `O=C(Cc1ccc(Cl)c(Cl)c1)N1CCCCC1CN1CC=CC1` (stereo unspecified) showed an ED50 in the test with Mus musculus of 0.04 mg/kg. For the same molecule, the IC50 in test [2] came to 3.5 nM.

In the test with Mus musculus, `COC(=O)/C=C1\CCN(CC2CCCCN2C(=O)Cc2ccc(Cl)c(Cl)c2)C1` (stereo unspecified) had an ED50 of 6.6 mg/kg.

`O=C(Cc1ccc(Cl)c(Cl)c1)N1CCC2(CC1CN1CCCC1)OCCO2` (stereo unspecified): in the test with Mus musculus, the ED50 worked out at 0.001 mg/kg.

In the test on Mus musculus, `O=C1CCN(CC2CCCCN2C(=O)Cc2ccc(Cl)c(Cl)c2)CC1` (stereo unspecified) yielded an ED50 above 10 mg/kg.

`O=C(Cc1ccc(Cl)c(Cl)c1)N1CCCCC1CN1CCCO1` (stereo unspecified): the ED50 in the test with Mus musculus was 0.38 mg/kg.

As to `O=C1CCCN(C(=O)Cc2ccc(Cl)c(Cl)c2)C1CN1CCCC1` (stereo unspecified), the 50% effect level with Mus musculus (ED50) was put at a dose of 3.4 mg/kg.

Consider `C[C@H]1CCC[C@@H](CN2CCCC2)N1C(=O)Cc1ccc(Cl)c(Cl)c1`, for which the 50% effect level in the test with Mus musculus (ED50) was put at a dose of 0.034 mg/kg.

With `C[C@@H]1CCC[C@@H](CN2CCCC2)N1C(=O)Cc1ccc(Cl)c(Cl)c1`, the ED50 with Mus musculus came out at 0.4 mg/kg.

As for `O=C(Cc1ccc(Cl)c(Cl)c1)N1CC[C@@H](O)C[C@H]1CN1CCCC1`, the ED50 with Mus musculus came out at 0.27 mg/kg. In test [2], the IC50 worked out at 120 nM.

As for `O=C(Cc1ccc(Cl)c(Cl)c1)N1CCCCC1CN1CCCCC1` (stereo unspecified), the ED50 in the test with Mus musculus is 0.24 mg/kg.

`COC(=O)[C@@H]1CCC[C@@H](CN2CCCC2)N1C(=O)Cc1ccc(Cl)c(Cl)c1` came in with an ED50 in the test with Mus musculus of 0.43 mg/kg.

As for `C=C1CCN(CC2CCCCN2C(=O)Cc2ccc(Cl)c(Cl)c2)C1` (stereo unspecified), in the test with Mus musculus, the ED50 worked out at 0.05 mg/kg. The same molecule came in with a pKa in test [1] of 7.7.

As for `O=C(Cc1ccc(Cl)c(Cl)c1)N1CC[C@H](O)C[C@H]1CN1CCCC1`, in the test on Mus musculus, the 50% effect level (ED50) was put at a dose of 1.4 mg/kg.

On to `C=C1CCCN(C(=O)Cc2ccc(Cl)c(Cl)c2)C1CN1CCCC1` (stereo unspecified), for which, in the test on Mus musculus, the 50% effect level (ED50) was put at a dose of 0.11 mg/kg.

Molecule `C=C1CCN(CC2CCCCN2C(=O)Cc2ccc(Cl)c(Cl)c2)CC1` (stereo unspecified) showed an IC50 in test [2] of 550 nM.

In turn, `O=C(Cc1ccc(Cl)c(Cl)c1)N1CCC[C@H](O)[C@H]1CN1CCCC1` registered an ED50 in the test with Mus musculus of 3.6 mg/kg.

Molecule `O=C(Cc1ccc(Cl)c(Cl)c1)N1CCC2(CC1CN1CCCC1)SCCS2` (stereo unspecified) returned an ED50 in the test on Mus musculus of 0.025 mg/kg.

Molecule `O=C1CCN(CC2CCCCN2C(=O)Cc2ccc(Cl)c(Cl)c2)C1` (stereo unspecified) displayed an ED50 in the test with Mus musculus of 0.06 mg/kg. The pKa in test [3] amounted to 5.3. In test [2], this molecule registered an IC50 of 0.2 nM.

For the molecule `C=CCC1(CN2CCCC2)CCCCN1C(=O)Cc1ccc(Cl)c(Cl)c1` (stereo unspecified), the 50% effect level with Mus musculus (ED50) was put at a dose of 2.4 mg/kg.

The molecule `O=C(Cc1ccc(Cl)c(Cl)c1)N1CCCCC1CN1CCC2(CC1)OCCO2` (stereo unspecified) came in with an ED50 in the test with Mus musculus above 10 mg/kg.

`O=C(Cc1ccc(Cl)c(Cl)c1)N1CCCCC1CN1CCCC1` (stereo unspecified) returned an ED50 in the test with Mus musculus of 0.03 mg/kg. This molecule also came in with a pKa in test [4] of 9. In test [5], the IC50 was determined as 11 nM.

In the test with Mus musculus, `O=C1CCN(C(=O)Cc2ccc(Cl)c(Cl)c2)C(CN2CCCC2)C1` (stereo unspecified) gave an ED50 of 0.018 mg/kg.

Molecule `O=C1CC[C@@H](CN2CCCC2)N(C(=O)Cc2ccc(Cl)c(Cl)c2)C1` displayed an ED50 in the test on Mus musculus of 0.91 mg/kg.

In the test with Mus musculus, `N#C/C=C1/CCN(CC2CCCCN2C(=O)Cc2ccc(Cl)c(Cl)c2)C1` (stereo unspecified) gave an ED50 of 0.19 mg/kg. This molecule also had an IC50 in test [2] of 0.12 nM.

In test [6], `O=C(Cc1ccc(Cl)c(Cl)c1)N1[C@@H](CO)CCC[C@H]1CN1CCCC1` showed an IC50 of 2200 nM.

Turning to `N#C/C=C1\CCN(CC2CCCCN2C(=O)Cc2ccc(Cl)c(Cl)c2)C1` (stereo unspecified), the ED50 in the test with Mus musculus was above 10 mg/kg. Also, the IC50 in test [2] was 690 nM.

For the molecule `COC(=O)[C@@H]1CCN(C(=O)Cc2ccc(Cl)c(Cl)c2)[C@H](CN2CCCC2)C1`, the ED50 in the test on Mus musculus is above 10 mg/kg.

`NC(=O)[C@@H]1CCN(C(=O)Cc2ccc(Cl)c(Cl)c2)[C@H](CN2CCCC2)C1` gave an ED50 in the test with Mus musculus above 10 mg/kg.

In turn, `COC(=O)C1=CCCN(CC2CCCCN2C(=O)Cc2ccc(Cl)c(Cl)c2)C1` (stereo unspecified) registered an ED50 in the test with Mus musculus of 0.41 mg/kg.

In the test with Mus musculus, `O=C(Cc1ccc(Cl)c(Cl)c1)N1CCC[C@@H](O)[C@H]1CN1CCCC1` gave an ED50 of 1.7 mg/kg.

Regarding `O=C(Cc1ccc(Cl)c(Cl)c1)N1CCCCC1CN1CC=CCC1` (stereo unspecified), the ED50 in the test on Mus musculus turned out to be 0.009 mg/kg.

Molecule `O=C(Cc1ccc(Cl)c(Cl)c1)N1CC2(CC[C@H]1CN1CCCC1)OCCO2` registered a median effective dose (ED50) with Mus musculus of 1.1 mg/kg.

For the origin of these results see ChEMBL document CHEMBL1126150, “New kappa-receptor agonists based upon a 2-[(alkylamino)methyl]piperidine nucleus” (J Med Chem, 1992).
